Data from ChEMBL document CHEMBL4330087, “Synthesis, antimicrobial activity, attenuation of aminoglycoside resistance in MRSA, and ribosomal A-site binding of pyrene-neomycin conjugates” (Eur J Med Chem, 2019).
The source made the active and inactive calls. The rule behind the calls is not given here.

Key:
Enterococcus faecium = experiment: Antibacterial activity against NEO-intermediate sensitive Enterococcus faecium BM4105-RF at 6.25 uM after 15 to 20 hrs by CLSI protocol based microdilution assay relative to control; type: functional
How it was run: (§1)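 Single-concentration screen at 6.25 μM against exponential-phase cultures, in duplicate, with NEO as reference. Enterococcus was grown in BHI broth, M. smegmatis in TS broth with 0.05% Tween 80, and all other strains in TS broth. The 1% DMSO water vehicle was added to broth (background) and culture (growth control). Incubation was 37 °C, humidified, 15-20 h. Result is percent growth inhibition.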

[1] = Inhibition of AAC(3)-4 (unknown origin)
Escherichia coli [2] = experiment: Antibacterial activity against NEO-sensitive Escherichia coli ATCC 25922 at 6.25 uM after 15 to 20 hrs by CLSI protocol based microdilution assay relative to control; type: functional; how it was run: as §1
Listeria monocytogenes = experiment: Antibacterial activity against NEO-sensitive Listeria monocytogenes ATCC 19115 at 6.25 uM after 15 to 20 hrs by CLSI protocol based microdilution assay relative to control; type: functional; how it was run: as §1
[3] = system: Mycolicibacterium smegmatis; experiment: Antibacterial activity against NEO-sensitive Mycobacterium smegmatis at 6.25 uM after 15 to 20 hrs by CLSI protocol based microdilution assay relative to control; type: functional; how it was run: as §1
Escherichia coli [4] = experiment: Antibacterial activity against NEO-sensitive Escherichia coli harboring TolC mutant at 6.25 uM after 15 to 20 hrs by CLSI protocol based microdilution assay relative to control; type: functional
How it was run: (§2)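 Exponential-phase cultures were exposed to 6.25 μM compound in duplicate with neomycin as reference, at 37 °C in a humidified incubator for 15-20 h. Broth and culture controls received sterile water with 1% DMSO. Percent growth inhibition was calculated against the growth and background controls.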

[5] = Inhibition of Eis (unknown origin)
Staphylococcus aureus [6] = experiment: Antibacterial activity against NEO-sensitive Staphylococcus aureus 25923 at 6.25 uM after 15 to 20 hrs by CLSI protocol based microdilution assay relative to control; type: functional; how it was run: as §1
[7] = Inhibition of AAC(6')-1e (unknown origin)
Bacillus anthracis = experiment: Antibacterial activity against NEO-sensitive Bacillus anthracis BA852 at 6.25 uM after 15 to 20 hrs by CLSI protocol based microdilution assay relative to control; type: functional; how it was run: as §2
[8] = system: Staphylococcus epidermidis; experiment: Antibacterial activity against NEO-sensitive Staphylococcus epidermidis 12384 at 6.25 uM after 15 to 20 hrs by CLSI protocol based microdilution assay relative to control; type: functional; how it was run: as §1
[9] = Inhibition of APH(2\")-1a (unknown origin)
Enterococcus faecalis = experiment: Antibacterial activity against NEO-intermediate sensitive Enterococcus faecalis ATCC 29212 at 6.25 uM after 15 to 20 hrs by CLSI protocol based microdilution assay relative to control; type: functional; how it was run: as §1
Staphylococcus aureus [10] = experiment: Antibacterial activity against methicillin-resistant Staphylococcus aureus 33591 at 6.25 uM after 15 to 20 hrs by CLSI protocol based microdilution assay relative to control; type: functional; how it was run: as §2
Staphylococcus aureus [11] = experiment: Antibacterial activity against NEO-sensitive Staphylococcus aureus harboring NorA mutant at 6.25 uM after 15 to 20 hrs by CLSI protocol based microdilution assay relative to control; type: functional; how it was run: as §2
[12] = Displacement of F-NEO from human mitochondrial rRNA-A site C1410U mutant after 10 to 20 mins by fluorescence assay
How it was run: (§3)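 A 100 nM F-NEO:A-site RNA complex in 10 mM HEPES, 50 mM NaCl, 0.04 mM EDTA, pH 7.0 was titrated with 2-fold dilutions of ligand from 20 to 0.009 μM, or from 60 or 40 μM for weaker ligands. Incubated 10-20 min at room temperature, fluorescence read at ex 485/em 525 nm. IC50 from dose-response curve fit.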

Homo sapiens [13] = organism: Homo sapiens; experiment: Displacement of F-NEO from human mitochondrial rRNA-A site C1410U mutant after 10 to 20 mins by fluorescence assay relative to NEO; design: concentration or dose not given beside the values
How it was run: (§4)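 100 nM F-NEO:A-site complex in 10 mM HEPES, 50 mM NaCl, 0.04 mM EDTA, pH 7.0, mixed with ligand and incubated 10-20 min at room temperature. Fluorescence read at ex 485/em 525 nm, in duplicate. Percent binding was computed from the intensities of ligand-treated complex, complex without ligand, and complex with neomycin.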

Klebsiella pneumoniae = experiment: Antibacterial activity against Klebsiella pneumoniae NR-151410 at 6.25 uM after 15 to 20 hrs by CLSI protocol based microdilution assay relative to control; type: functional; how it was run: as §1
Ribosomal RNA A-site [14] = experiment: Displacement of F-NEO from Escherichia coli rRNA-A site after 10 to 20 mins by fluorescence assay relative to NEO; type: nucleic-acid assay; design: concentration or dose not given beside the values; how it was run: as §4
Staphylococcus aureus [15] = experiment: Antibacterial activity against methicillin-resistant Staphylococcus aureus SU-5 at 6.25 uM after 15 to 20 hrs by CLSI protocol based microdilution assay relative to control; type: functional; how it was run: as §2
[16] = Antibacterial activity against NEO-sensitive Enterobacter cloacae 13047 at 6.25 uM after 15 to 20 hrs by CLSI protocol based microdilution assay relative to control; type: functional, Enterobacter cloacae subsp. cloacae, ATCC 13047; how it was run: as §1
Staphylococcus aureus [17] = experiment: Antibacterial activity against methicillin-resistant Staphylococcus aureus A960649 at 6.25 uM after 15 to 20 hrs by CLSI protocol based microdilution assay relative to control; type: functional; how it was run: as §2
Klebsiella oxytoca = experiment: Antibacterial activity against NEO-sensitive Klebsiella oxytoca HM-625 at 6.25 uM after 15 to 20 hrs by CLSI protocol based microdilution assay relative to control; type: functional; how it was run: as §1
[18] = Inhibition of AAC(2')-1c (unknown origin)
Streptococcus pyogenes = experiment: Antibacterial activity against NEO-resistant Streptococcus pyogenes C203 at 6.25 uM after 15 to 20 hrs by CLSI protocol based microdilution assay relative to control; type: functional; how it was run: as §2
Ribosomal RNA A-site [19] = experiment: Displacement of F-NEO from human mitochondrial rRNA-A site after 10 to 20 mins by fluorescence assay relative to NEO; type: nucleic-acid assay; design: concentration or dose not given beside the values; how it was run: as §4
Staphylococcus aureus [20] = experiment: Antibacterial activity against methicillin-resistant Staphylococcus aureus M0602 at 6.25 uM after 15 to 20 hrs by CLSI protocol based microdilution assay relative to control; type: functional; how it was run: as §2
Pseudomonas aeruginosa = experiment: Antibacterial activity against NEO-resistant Pseudomonas aeruginosa 27853 at 6.25 uM after 15 to 20 hrs by CLSI protocol based microdilution assay relative to control; type: functional; how it was run: as §2
Ribosomal RNA A-site [21] = experiment: Displacement of F-NEO from human cytosolic rRNA-A site after 10 to 20 mins by fluorescence assay relative to NEO; type: nucleic-acid assay; design: concentration or dose not given beside the values; how it was run: as §4
Homo sapiens [22] = organism: Homo sapiens; experiment: Displacement of F-NEO from human mitochondrial rRNA-A site A1490G mutant after 10 to 20 mins by fluorescence assay relative to NEO; how it was run: as §4
Ribosomal RNA A-site [23] = experiment: Displacement of F-NEO from human cytosolic rRNA-A site after 10 to 20 mins by fluorescence assay; type: nucleic-acid assay; how it was run: as §3
[24] = Inhibition of APH(3')-1a (unknown origin)

Question: With `NC[C@@H]1O[C@H](O[C@H]2[C@@H](O)[C@H](O[C@@H]3[C@@H](O)[C@H](N)C[C@H](N)[C@H]3O[C@H]3O[C@H](CN)[C@@H](O)[C@H](O)[C@H]3N)O[C@@H]2CSCCNC(=S)NCCCCCCNC(=O)CCCc2ccc3ccc4cccc5ccc2c3c45)[C@H](N)[C@@H](O)[C@@H]1O` as the compound, how does the Activity (Enterococcus faecium) read?
Answer: 18%

Question: What about the inhibition [1] of the same compound?
Answer: Active

Question: And the Activity (Escherichia coli [2])?
Answer: 11%

Question: What about the Activity (Listeria monocytogenes) of the same compound?
Answer: 91%

Question: What about the Activity [3] of the same compound?
Answer: 61%

Question: What about the Activity (Escherichia coli [4]) of the same compound?
Answer: 100%

Question: What about the inhibition [5] of the same compound?
Answer: Active

Question: What about the Activity (Staphylococcus aureus [6]) of the same compound?
Answer: 98%

Question: And the inhibition [7]?
Answer: Active

Question: What about the Activity (Bacillus anthracis) of the same compound?
Answer: 100%

Question: And the Activity [8]?
Answer: 80%

Question: And the inhibition [9]?
Answer: Active

Question: What about the Activity (Enterococcus faecalis) of the same compound?
Answer: 51%

Question: What about the Activity (Staphylococcus aureus [10]) of the same compound?
Answer: 47%

Question: What about the Activity (Staphylococcus aureus [11]) of the same compound?
Answer: 100%

Question: What about the IC50 [12] of the same compound?
Answer: 180 nM

Question: What about the inhibition (Homo sapiens [13]) of the same compound?
Answer: 91%

Question: And the Activity (Klebsiella pneumoniae)?
Answer: 33%

Question: What about the inhibition (Ribosomal RNA A-site [14]) of the same compound?
Answer: 64%

Question: And the Activity (Staphylococcus aureus [15])?
Answer: 0%

Question: And the Activity [16]?
Answer: 29%

Question: What about the Activity (Staphylococcus aureus [17]) of the same compound?
Answer: 87%

Question: What about the Activity (Klebsiella oxytoca) of the same compound?
Answer: 21%

Question: And the inhibition [18]?
Answer: Active

Question: And the Activity (Streptococcus pyogenes)?
Answer: inactive

Question: What about the inhibition (Ribosomal RNA A-site [19]) of the same compound?
Answer: 70%

Question: What about the Activity (Staphylococcus aureus [20]) of the same compound?
Answer: 0%

Question: What about the Activity (Pseudomonas aeruginosa) of the same compound?
Answer: 14%

Question: And the inhibition (Ribosomal RNA A-site [21])?
Answer: 75%

Question: What about the inhibition (Homo sapiens [22]) of the same compound?
Answer: 58%

Question: What about the IC50 (Ribosomal RNA A-site [23]) of the same compound?
Answer: 252 nM

Question: And the inhibition [24]?
Answer: Active
